Glyco luc inh = N-linked glycosylation inhibition; D54 ERlucT glycosylation luciferase reporter, 24 h; percent of 100 nM tunicamycin response; AID 588692; reporter increase, % at 12.5 µM; 360,000 tested, 0.23% active;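 active = mean luciferase reporter signal, scaled so untreated is 0 and the glycosylation-blocking control 100, at or above a set limit in every replicate; inconclusive = mean reaches the limit but not every replicate does; inactive = mean below the limit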;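 also: luciferase carries N-glycosylation sites so blocking glycosylation raises the light; 0% = median of neutral control wells and 100% = median of 100 nM tunicamycin wells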
RAD52 anneal inh = blocks human RAD52 DNA annealing. 360,000 tested, 0.46% active. inhibition, % at 18.7 µM. P43351. recombinant RAD52 DNA annealing, FRET fluorescence;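 active = every replicate showing at least 50% inhibition; inconclusive = mean inhibition at least 50% but not in every replicate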
Target sequence (P43351 whole entry, looked up): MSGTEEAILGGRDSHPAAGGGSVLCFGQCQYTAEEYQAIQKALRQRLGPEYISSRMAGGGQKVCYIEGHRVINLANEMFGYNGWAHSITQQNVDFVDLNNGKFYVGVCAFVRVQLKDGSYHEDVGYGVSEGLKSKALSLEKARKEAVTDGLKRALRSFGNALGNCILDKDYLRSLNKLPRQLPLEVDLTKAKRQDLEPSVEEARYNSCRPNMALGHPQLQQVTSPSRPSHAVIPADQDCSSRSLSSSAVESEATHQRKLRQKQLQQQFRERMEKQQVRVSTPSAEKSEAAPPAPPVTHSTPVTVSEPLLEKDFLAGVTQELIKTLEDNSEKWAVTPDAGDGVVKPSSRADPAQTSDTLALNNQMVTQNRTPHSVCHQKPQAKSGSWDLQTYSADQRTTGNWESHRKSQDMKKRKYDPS
RAD54 inh = blocks human RAD54 Holliday junction branch migration. Q92698. FAM/BHQ fluorescence. inhibition, % at 10.4 µM. 360,000 tested, 0.14% active;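 active = mean normalized replicate activity at least 40 and at least half of replicates scoring 40 or more; inconclusive = only one of the two criteria met; inactive = mean below 40 and under half of replicates reaching 40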;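 also: 0% = median of neutral control wells and 100% = median of positive control wells; inhibitors cause a drop in the FAM fluorescence signal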
CaV13 ICDI inh = Primary screen for inhibitors of IQ motif and Ca2+-dependent inactivation inhibitor domain binding in CACNA1D, Förster resonance energy transfer in living cells, …; HEK cells, CFP/YFP FRET ICDI-IQ, plate reader, 10 min; percent FRET-ratio fall versus neutral wells; inhibition, % at 12.3 µM; 340,000 tested, 0.098% active;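 active = mean replicate inhibition of at least 30% and at least 1% of replicates passing that level; inconclusive = only one of the two criteria is met; inactive = neither criterion is met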;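 also: 0% = median of the neutral control wells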
FN deposit inh = fibronectin deposition inhibition | AH1F fibroblasts, Alexa488-fibronectin deposition fluorescence, overnight | inhibition, % at 12.6 µM | 350,000 tested, 0.086% active | AID 743247;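 active = mean inhibition across replicates of 30% or more, regardless of how many single replicates reach that level; inconclusive = mean under 30% yet at least half of replicates reach 30%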;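 also: positive control wells lacked labelled fibronectin entirely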
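material = AH1F fibroblast monolayer depositing Alexa488-labelled fibronectin into matrix | amount = 10000 AH1F cells/well | buffer or medium = DMEM plus 2% serum, read in PBS | incubation = 1 h cell adhesion before compound, then overnight fibronectin incubation | detection = fluorescence at 485 nm excitation, 525 nm emission | evaluation = percent inhibition as loss of matrix-bound fibronectin fluorescence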
An asterisk follows results filed as active. This is a sample that favours compounds with a hit; in the whole collection about 0.7% have one here.

How did COc1cc2c(cc1OC)CN(c1nc(CN3CCCCC3)nc3sc4c(c13)CCCC4)CC2 do in these assays?
Glyco luc inh: -5; CaV13 ICDI inh: -1; FN deposit inh: 2

What do the screens show for `Cc1nc(NC2=NCN(CCCN3CCOCC3)CN2)nc2c(C)cccc12`?
Glyco luc inh: 6; RAD54 inh: 81*

Results for COc1ccc2c3c(n(C)c2c1)[C@@H](CO)N(C(=O)c1ccc(F)cc1)CC31CCN(C(=O)c2ccc(F)cc2)CC1 ?
RAD52 anneal inh: -24

How did C#CC[N+](C)(C)CCCCCCCCCC do in these assays?
Glyco luc inh: 40*; RAD52 anneal inh: 8; RAD54 inh: -15; CaV13 ICDI inh: -6; FN deposit inh: 22

Results for CO[C@H]1CN(C)C(=O)c2ccc(NC(=O)Nc3cc(Cl)cc(Cl)c3)cc2OC[C@@H](C)NC[C@@H]1C ?
RAD52 anneal inh: 52*; RAD54 inh: -1; FN deposit inh: 1

Results for COCCCNC(=O)/C=C1\Sc2ccccc2N(Cc2ccccc2F)C1=O ?
Glyco luc inh: -2; RAD52 anneal inh: -10; RAD54 inh: 7; CaV13 ICDI inh: -18; FN deposit inh: 8

What do the screens show for `O=C(CSc1nc2nc(-c3cccs3)cc(C(F)(F)F)c2c(=O)[nH]1)C(F)(F)F`?
Glyco luc inh: 37*; RAD52 anneal inh: -6; RAD54 inh: -2; CaV13 ICDI inh: -21; FN deposit inh: 4

What do the screens show for `CN(C)C(=O)C[C@@H]1CC[C@@H]2[C@H](COc3ccc(NC(=O)Nc4cccc(Cl)c4)cc3C(=O)N2C)O1`?
RAD52 anneal inh: 0; RAD54 inh: -3; FN deposit inh: 1

Results for COc1ccc(CC(N)c2csc(NC(=O)Nc3ccccc3Oc3ccccc3)n2)cc1 (stereo not drawn) ?
Glyco luc inh: -3; RAD52 anneal inh: 77*; RAD54 inh: -9; CaV13 ICDI inh: -4; FN deposit inh: -5

What do the screens show for `O=C(c1cccc(F)c1)N1CC2(C1)[C@H](c1ccccc1)[C@@H](CO)N2C(=O)C1CCOCC1`?
RAD52 anneal inh: -10

What do the screens show for `CS(=O)(=O)c1cccc(C(=O)Nc2ccc(-c3nc4ccccc4[nH]3)cc2)c1`?
Glyco luc inh: 46*; RAD52 anneal inh: -10; RAD54 inh: 0; CaV13 ICDI inh: -4; FN deposit inh: -9

How did Oc1[nH]c2ccc(Br)cc2c1N=NC(=S)N1CCOCC1 do in these assays?
Glyco luc inh: -15; RAD52 anneal inh: -18; RAD54 inh: -11; CaV13 ICDI inh: -2; FN deposit inh: 31*

Results for COc1ccccc1C#Cc1ccc2c(c1)[C@H]1NCC[C@H]1[C@@H](CO)N2 ?
RAD52 anneal inh: 54*; FN deposit inh: 3

What do the screens show for `CCn1c2ccccc2c2cc(NC(=O)COC(=O)c3ccccc3O)ccc21`?
Glyco luc inh: 8; RAD52 anneal inh: -5; CaV13 ICDI inh: 2; FN deposit inh: 9

How did Cc1noc(C)c1S(=O)(=O)N(C)C[C@H]1Oc2ccc(NC(=O)CCCCCC(=O)Nc3ccccc3N)cc2CC(=O)N([C@H](C)CO)C[C@@H]1C do in these assays?
RAD52 anneal inh: -10; FN deposit inh: -7

Results for COc1cccc(-c2ccc(NC(=O)C3CCCN(Cc4ccco4)C3)cc2)c1 (stereo not drawn) ?
Glyco luc inh: -1; RAD52 anneal inh: -47; RAD54 inh: 3; CaV13 ICDI inh: -1; FN deposit inh: -16

Results for NS(=O)(=O)c1cccc(NC(=O)CCN2C(=O)C3CCCCC3C2=O)c1 (stereo not drawn) ?
Glyco luc inh: 1; RAD52 anneal inh: -13; RAD54 inh: -2; CaV13 ICDI inh: -3; FN deposit inh: 33*

What do the screens show for `CC(=O)Oc1ccc(C(=O)Nc2cc(C)on2)cc1`?
Glyco luc inh: 2; RAD52 anneal inh: -4; RAD54 inh: -13; CaV13 ICDI inh: 56*; FN deposit inh: -2

Results for CC=Cc1ccc2n(c1=O)C[C@H]1[C@H](CO)[C@@H](C(=O)NC3CCCC3)N(CC3CCCCC3)[C@@H]21 (mixture of isomers) ?
RAD52 anneal inh: 1; RAD54 inh: -5

What do the screens show for `Cc1ccc(S(=O)(=O)N2C[C@H](O)COC[C@@H]3O[C@H](CC(=O)NCC4CCCCC4)CC[C@H]32)cc1`?
RAD52 anneal inh: 54*; RAD54 inh: 3; FN deposit inh: -4

What do the screens show for `Clc1ccc(-c2csc(N3CCCCCC3)n2)cc1`?
Glyco luc inh: -4; RAD52 anneal inh: -5; RAD54 inh: 3; CaV13 ICDI inh: -19; FN deposit inh: 10

Results for CN1c2ccc(Cl)cc2C(=O)NC1C1CC=CCC1 (stereo not drawn) ?
Glyco luc inh: -1; RAD52 anneal inh: -5; RAD54 inh: -9; CaV13 ICDI inh: 44*; FN deposit inh: 2

Results for CS(=O)(=O)N1[C@H](C#N)[C@H](c2ccccc2-c2ccccc2)[C@@H]1CO ?
RAD52 anneal inh: -11; FN deposit inh: -10

What do the screens show for `C[C@@H]1CN([C@H](C)CO)C(=O)c2cc(NC(=O)Nc3ccc(C(F)(F)F)cc3)ccc2O[C@@H](C)CCCCO[C@H]1CN(C)Cc1ccc2c(c1)OCO2`?
RAD52 anneal inh: 44; RAD54 inh: 2; FN deposit inh: -4

How did C=CCOc1ccccc1C(=O)/C=C1/C(=O)Nc2ccccc21 do in these assays?
Glyco luc inh: 32*; RAD52 anneal inh: -6; RAD54 inh: -3; CaV13 ICDI inh: -18; FN deposit inh: 3

Results for C#CCOCCOCCOCCNc1nc(N2CCN(C(=O)[C@H](CCCCN)n3cc([C@@H](N)CC(N)=O)nn3)CC2)nc(N2CCN(C(=O)[C@H](CCCCN)n3cc([C@@H](N)CC(N)=O)nn3)CC2)n1 ?
Glyco luc inh: 3; RAD52 anneal inh: 61*; RAD54 inh: -21; CaV13 ICDI inh: -6; FN deposit inh: -3

How did CCC(=O)N1CC2(CN(Cc3ccc(Cl)cc3)C2)c2c([nH]c3cc(OC)ccc23)[C@H]1CO do in these assays?
RAD52 anneal inh: 10

What do the screens show for `CN(C)CC(=O)N1CCCCN2[C@H](CO)[C@@H](c3ccc(/C=C/c4ccccc4)cc3)[C@@H]2C1`?
RAD52 anneal inh: 44; RAD54 inh: 5

How did CN(C)CCCNc1nc2cc(-c3ccn[nH]3)sc2c(=O)n1C do in these assays?
Glyco luc inh: 0; RAD52 anneal inh: 43; RAD54 inh: 29; CaV13 ICDI inh: -12; FN deposit inh: -7
